mIAP inh – blocks mouse intestinal alkaline phosphatase | purified mouse IAP, CDP-Star luminescence, 30 min | inhibition, % at 10 µM | hit rate 0.2% among 330,000;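 active = inhibition of at least 40% at 10 µM in the primary screen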;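 also: plate controls were DMSO with enzyme for no effect and no enzyme wells for full effect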
hIAP activ – human IAP activation; activation factor at 10 µM; hit rate 0.16% among 330,000; purified human IAP, CDP-Star luminescence, 30 min; stronger effect = higher value; 1 = vehicle-only enzyme, 0 = enzyme-free background; P09923;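 active = activation factor of the enzyme at least 2-fold when tested at 20 µM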
Target sequence (P09923 whole entry, looked up): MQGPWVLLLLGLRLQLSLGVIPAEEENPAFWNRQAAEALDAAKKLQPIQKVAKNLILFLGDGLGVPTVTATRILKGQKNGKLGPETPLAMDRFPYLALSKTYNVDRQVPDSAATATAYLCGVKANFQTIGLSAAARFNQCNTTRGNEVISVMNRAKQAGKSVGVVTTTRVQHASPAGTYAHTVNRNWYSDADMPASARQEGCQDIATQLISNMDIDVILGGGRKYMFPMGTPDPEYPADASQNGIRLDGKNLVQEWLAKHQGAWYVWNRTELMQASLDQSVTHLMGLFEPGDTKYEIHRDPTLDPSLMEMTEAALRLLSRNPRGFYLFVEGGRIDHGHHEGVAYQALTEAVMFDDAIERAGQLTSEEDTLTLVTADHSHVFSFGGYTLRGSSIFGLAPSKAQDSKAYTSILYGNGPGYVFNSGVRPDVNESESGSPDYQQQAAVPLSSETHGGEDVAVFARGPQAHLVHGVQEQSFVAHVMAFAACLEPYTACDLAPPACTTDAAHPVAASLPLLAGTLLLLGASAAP
hIAP block – human IAP inhibition. P09923. purified IAP, CDP-Star luminescence, 30 min. inhibition, % at 10 µM. hit rate 0.12% among 330,000;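 active = inhibition reaching a set limit with compound at 10 µM in the primary screen, cut at about 35% in these data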;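 also: plate controls were DMSO wells with enzyme for no effect and no-enzyme buffer wells for full effect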
bIAP act – intestinal alkaline phosphatase (bovine) activation; purified bovine IAP, CDP-star luminescence, 30 min; stronger effect = higher value; fold of DMSO-control signal, blank-subtracted; activation factor at 20 µM; hit rate 0.17% among 200,000;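 active = activation factor of 2 or more at 20 µM, a signal rise over negative controls twice the positive control's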
bIAP inhibitor – intestinal alkaline phosphatase (bovine) inhibition; purified bovine IAP, CDP-star luminescence, 30 min; inhibition, % at 20 µM; 190,000 tested, under 10 active; AID 1019;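 active = over 50% inhibition of intestinal alkaline phosphatase at 20 µM in the single-dose screen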
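Assay system – bovine IAP enzyme · Quantity – bovine IAP at 1/65,000,000 final dilution · Detection – CDP-star luminescence signal · Times – 30 min reaction at room temperature · Also added – CDP-star substrate at 30 µM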
mIAP activ – increases mouse intestinal alkaline phosphatase activity | muIAP, CDP-Star luminescence, 30 min; stronger effect = higher value; 1 = vehicle-only enzyme signal, 0 = enzyme-free wells | activation factor at 10 µM | hit rate 0.24% among 330,000 | AID 2805;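 active = activation factor of at least 2 at 20 µM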
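Assay system: mouse IAP enzyme; Reagent: CDP-Star chemiluminescent phosphatase substrate; Compound: DMSO-dissolved test compounds; Incubation: 30 min, room temperature; Technique: luminescence from enzymatic CDP-Star hydrolysis; Controls: DMSO-only wells and no-enzyme negative control.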
hIAP act conf – human IAP activation confirmation; shares compounds with hIAP activ; purified IAP, CDP-Star luminescence, 30 min; stronger effect = lower value; activation (%Activity, negative = activation), % at 8.3 µM; hit rate 10% among 880; AID 434926;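 active = at least twofold enzyme activation in any of six single-dose repeats, which the averaged readout prints as negative percent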
The depositor's hits bear a star; x = not tested or not shown; + = active, no number. The list is not random: actives were taken first. Their share in the collection is about 0.79%.

SMILES	mIAP inh	hIAP activ	hIAP block	bIAP act	bIAP inhibitor	mIAP activ	hIAP act conf
O=[N+]([O-])c1ccc(N2N=C(c3ccccc3)CC2c2ccccc2O)cc1 (stereo unspecified)	19	0.62	38*	x	x	0.81	-50
Cc1ccc(S(=O)(=O)NNC(=O)C(=O)NNc2ccccn2)cc1	14	3.1*	-209	1.6	-64	0.86	-22
CC(C)N(C(=O)CSc1n[nH]c(=O)n1CCc1ccccc1)C(C)C	-1	0.93	7	x	x	1	x
O=C1Nc2ccc(Br)cc2C12NNc1ccccc1O2 (stereo unspecified)	34	5*	-398	0.5	x	0.66	35
Cc1csc(NC(=O)CSc2nncn2C)n1	-8	1.1	-15	1	5	1.1	x
COc1ccc(NS(=O)(=O)c2cccc(C(=O)NNC(=O)CNC(=O)c3ccc(C)cc3)c2)cc1	7	1.1	-13	x	x	0.93	x
Cc1ccc(N(C(=O)c2ccn[nH]2)C(C(=O)NC2CCCC2)c2cccs2)cc1 (stereo unspecified)	-96	3*	-203	1.2	-17	2	-54
COc1ccc(NC(=O)NC(C)c2ccc3c(c2)OCO3)cc1OC (stereo unspecified)	-10	1	0	x	x	1.1	x
O=C1/C(=C\c2ccc(O)c(O)c2)N=C2CCCCCN12	37	0.43	57*	x	x	0.63	-29
O=C(O)CCC(=O)Nc1ccccc1C(=O)NC1CCCCC1	0	2.1*	-110	0.9	11	1	-6
CCCN1C2CCCC1CC(NC(=S)Nc1cccc(C)c1C)C2 (stereo unspecified)	-7	1.2	-17	x	x	1.1	x
CCN(CC(=O)NCc1cccs1)C(=O)c1ccc(S(=O)(=O)Nc2ccccc2OC)cc1	-1	1.1	-5	x	x	1	x
CCc1ccccc1NC(=O)Nc1ccc(F)cc1	-22	1.1	-10	0.9	12	1.2	x
Cc1ccccc1CN1CCC(n2nccc2NC(=O)CCCc2ccccc2)CC1	-89	2.9*	-190	x	x	1.9	26
CS(=O)(=O)N(CC(=O)NCCSCc1cccc(Cl)c1)c1ccccc1F	-5	1.2	-21	x	x	1.1	x
O=C(N/N=C/c1ccccc1O)C(=O)Nc1ccccn1	19	2*	-105	1.4	-36	0.81	9
S=c1[nH]nc(-c2cc(-c3ccccc3)n[nH]2)n1/N=C/c1ccc(Cl)cc1	0	2*	-103	x	x	0.99	4
COc1ccc(O)c(/C=N/NC(=S)NCCc2ccccc2)c1	9	2.1*	-107	x	x	0.91	-91*
C#CCCOC(=O)Nc1ccccc1	7	1.1	-12	x	x	0.93	x
O=C1CC(c2ccccc2F)c2cc3c(cc2N1)CCC3 (stereo unspecified)	-16	3.2*	-220	1	3	1.2	-11
N#CCN1C(=S)N=C(Nc2cccc(Cl)c2)C12CCCCC2	-13	2.1*	-106	1	-2	1.1	-55*
Cc1ccc(CNc2ncc(-c3ccc4c(c3)OCO4)n2C)cc1	6	1.2	-19	1.8	-83	0.94	x
CCn1c(C)nc2cc(C(=O)NNC(=S)Nc3ccc(C)cc3)ccc21	-15	2*	-101	x	x	1.2	-48
COc1cc(OC)cc(C(=O)NNC(=O)c2nn(C)c(=O)c3ccccc23)c1	-4	2.1*	-106	x	x	1	23
O=C(Cc1ccccc1)NNC(=S)Nc1ccc(Cl)cc1	10	2.1*	-106	1	-5	0.9	-37
SMILES	mIAP inh	hIAP activ	hIAP block	bIAP act	bIAP inhibitor	mIAP activ	hIAP act conf
COc1ccc(C2c3ccc(O)cc3Oc3ncn4nc(-c5ccncc5)nc4c32)cc1OC (stereo unspecified)	14	0.59	41*	x	x	0.86	4
Cn1c(N)c(C(=O)CSc2n[nH]c(N)n2)c(=O)n(C)c1=O	1	1.1	-7	x	x	0.99	x
CC(=O)N1c2ccc(S(=O)(=O)N3CCCCC3)cc2CC1C(=O)Nc1ccc(F)cc1C (stereo unspecified)	2	0.97	3	x	x	0.98	x
O=C1C2CC=CCC2C(=O)N1c1n[nH]c(-c2ccccc2)n1 (stereo unspecified)	2	0.08	92*	0.1	x	0.97	-46
Nc1c(C(=O)N/N=C/c2cccnc2)oc2nc(-c3ccccc3)cc(-c3ccco3)c12	7	1	-1	x	x	0.93	x
Cc1ccc(NC(=S)NCCSc2ccc(Cl)cc2)cc1	-127	2.3*	-133	1.1	-8	2.3*	-9
CC1=C(C)C(=O)C(N2CCOCC2)=CC1=O	x	x	x	0.9	14	x	x
CSCCC(NC(=O)c1ccco1)C(=O)N1CCN(C(c2ccccc2)c2ccccc2)CC1 (stereo unspecified)	8	1	-2	x	x	0.92	x
COc1cc(/C=N\NS(=O)(=O)c2ccccc2)cc(OC)c1OC	-6	0.63	37*	x	x	1.1	31
Cc1ccc(S(=O)(=O)NCC(=O)N/N=C/c2ccccc2O)cc1	29	2.2*	-118	1.4	-45	0.71	-63
COc1cccc(CNC(=O)CCC2CCCN(C(=O)c3cc(C4CC4)[nH]n3)C2)c1 (stereo unspecified)	-10	1.3	-32	2.2*	-123	1.1	x
O=C(NNC(=S)NC(=O)c1ccccc1)c1cccnc1	17	2.5*	-148	x	x	0.83	-320*
Oc1ccc(/C=N/NC(=S)Nc2cccnc2)cc1O	79*	0.72	28	1.2	-18	0.21	x
CCN(CC(=O)Nc1c(F)cccc1F)C(=O)CCSc1ccc(C)cc1	-3	0.96	4	x	x	1	x
O=S(=O)(Nc1cc(Sc2ncn[nH]2)c(O)c2ccccc12)c1ccccc1	7	1.1	-8	1	2	0.93	x
O=C(NC(=S)NCc1ccccc1)c1cccs1	1	0.6	40*	x	x	0.99	13
Cc1ccc(C)c(NC(=O)CCC(=O)NNC(=S)Nc2ccccc2)c1	21	1.8	-80	1.5	-47	0.79	x
CCn1c2ccccc2c2cc(/C=N/n3c(-c4cc(C)[nH]n4)n[nH]c3=S)ccc21	-9	2.1*	-106	x	x	1.1	14
CCOc1ccc(S(=O)(=O)Nc2ncn[nH]2)cc1	0	0.89	11	x	x	1	x
CCn1cc(CN2CCC(C(=O)Nc3cccc(-c4cccc(OC)c4)c3)CC2)cn1	-1	1.1	-13	x	x	1	x
COc1ccc(NC(=S)NNC(=O)c2nnn(-c3ccccc3)c2C)cc1	9	2.1*	-114	1	1	0.91	24
Cc1ccc(OCC(=O)NNC(=O)c2cc(C)[nH]n2)cc1	15	0.9	10	1	-2	0.85	x
Oc1ccc(N=Nc2c(O)ccc3ccccc23)cc1	32	0.55	45*	0.6	41	0.68	-92*
Cc1cc2occ(CC(=O)N(C)CC(=O)Nc3ccc(F)cc3)c2cc1C	-3	0.92	8	x	x	1	x

Screening data as filed in PubChem BioAssay.
